The values below come from paper PMC10262665 (Science (New York, N.Y.), 2023).

Structures are written as SMILES. pKd: −log10 of the molar value.

The target of one assay is T1, Sestrin2 (Homo sapiens, UniProt P58004).
T1 sequence (P58004 1-480): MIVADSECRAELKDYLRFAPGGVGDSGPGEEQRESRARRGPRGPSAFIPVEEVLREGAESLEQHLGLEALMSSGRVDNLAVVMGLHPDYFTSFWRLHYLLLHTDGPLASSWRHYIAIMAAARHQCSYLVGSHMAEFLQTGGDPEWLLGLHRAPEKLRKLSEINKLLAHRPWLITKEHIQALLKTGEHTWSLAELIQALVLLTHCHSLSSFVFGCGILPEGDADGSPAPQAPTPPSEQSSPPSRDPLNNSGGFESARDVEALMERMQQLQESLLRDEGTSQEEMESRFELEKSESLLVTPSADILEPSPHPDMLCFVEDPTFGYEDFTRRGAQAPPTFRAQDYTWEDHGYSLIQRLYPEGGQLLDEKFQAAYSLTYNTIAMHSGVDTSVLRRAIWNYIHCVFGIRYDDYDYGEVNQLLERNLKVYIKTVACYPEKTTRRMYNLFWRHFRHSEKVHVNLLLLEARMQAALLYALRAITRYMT
The assay is described as follows: MIDAS protein-metabolite interaction screen. In kind it is binding. As to conditions: significant PMI Q < 0.01. Put shortly:
(§1)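 Purified protein is separated from a defined metabolite library by a semipermeable dialysis membrane that passes metabolites but not protein, then incubated to relative equilibrium. Protein is denatured and removed. Metabolites in both chambers are quantified by flow injection analysis–MS, with methods optimized for each pool. The between-chamber fold change is normalized and corrected for nonspecific interactions.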

A further assay concerns the target T2, CASTOR1 (Homo sapiens, UniProt Q8WTX7).
T2 sequence (Q8WTX7 1-329): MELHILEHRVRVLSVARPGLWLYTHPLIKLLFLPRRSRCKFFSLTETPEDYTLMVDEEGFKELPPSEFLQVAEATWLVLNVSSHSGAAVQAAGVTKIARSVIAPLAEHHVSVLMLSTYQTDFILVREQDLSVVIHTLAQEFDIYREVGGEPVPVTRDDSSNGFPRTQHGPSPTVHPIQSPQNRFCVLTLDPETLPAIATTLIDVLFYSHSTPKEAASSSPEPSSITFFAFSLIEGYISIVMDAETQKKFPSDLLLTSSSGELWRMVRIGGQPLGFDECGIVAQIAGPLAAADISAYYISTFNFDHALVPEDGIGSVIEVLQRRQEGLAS
The assay is described as follows: MIDAS. In kind it is binding. Conditions: significant PMI Q < 0.01. In short, it runs like this: as §1

The target of another assay is GAPDH (Homo sapiens, UniProt P04406). Nature of the assay: MIDAS protein-metabolite interaction screen. As to conditions: significant PMI Q < 0.01. In kind it is binding.
Chain of GAPDH (P04406 whole entry): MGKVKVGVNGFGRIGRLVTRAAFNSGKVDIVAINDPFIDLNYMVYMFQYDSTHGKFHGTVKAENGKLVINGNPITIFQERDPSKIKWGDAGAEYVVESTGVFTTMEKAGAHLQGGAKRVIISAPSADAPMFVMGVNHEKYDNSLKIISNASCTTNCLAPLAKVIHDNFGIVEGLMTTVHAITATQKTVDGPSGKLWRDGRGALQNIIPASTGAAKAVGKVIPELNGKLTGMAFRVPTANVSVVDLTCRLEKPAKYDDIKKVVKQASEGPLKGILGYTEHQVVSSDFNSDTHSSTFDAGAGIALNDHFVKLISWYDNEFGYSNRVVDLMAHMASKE
In assay [1] the target is T3, LDHB (Homo sapiens, UniProt P07195). Nature of the assay: MIDAS protein-metabolite interaction screen. Format: binding. Conditions: significant PMI Q < 0.01. In short, it runs like this: as §1
T3 sequence (P07195 whole entry): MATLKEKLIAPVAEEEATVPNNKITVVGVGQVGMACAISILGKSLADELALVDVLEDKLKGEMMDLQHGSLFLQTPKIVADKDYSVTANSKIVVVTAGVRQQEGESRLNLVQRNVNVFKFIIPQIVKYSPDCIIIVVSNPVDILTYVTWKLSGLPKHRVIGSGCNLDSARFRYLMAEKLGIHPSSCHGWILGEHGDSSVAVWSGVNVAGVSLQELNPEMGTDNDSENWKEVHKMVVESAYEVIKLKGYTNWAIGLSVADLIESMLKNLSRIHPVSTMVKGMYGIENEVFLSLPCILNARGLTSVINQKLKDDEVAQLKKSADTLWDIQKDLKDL
Assay [2] has as its target T4, LDHA (Homo sapiens, UniProt P00338). Nature of the assay: MIDAS protein-metabolite interaction screen. Format: binding. Conditions: significant PMI Q < 0.01. In short, it runs like this:
as §1

Assay [3] has as its target glucose-6-phosphate isomerase (GPI) (Homo sapiens, UniProt P06744). The assay is described as follows: MIDAS protein-metabolite interaction screen. In kind it is binding. As to conditions: significant PMI Q < 0.01. Put shortly:
as §1

The next assay has as its target PKM2 (Homo sapiens, UniProt P14618). Nature of the assay: MIDAS protein-metabolite interaction screen. In kind it is binding. As to conditions: significant PMI Q < 0.01. Put shortly:
as §1

Assay [4] has as its system H9c2 rat cardiomyoblasts. Nature of the assay: 13C-glucose metabolic tracing into lactate. Format: cell-based. Conditions: for labeling of lactate from 13C-glucose: BSA-conjugated palmitate vs BSA.
Assay [5] has as its system H9c2 rat cardiomyoblasts. The assay is described as follows: 13C-lactate metabolic tracing into pyruvate. In kind it is cell-based.
Assay [6] concerns the target T4, LDHA. The assay is described as follows: LDH enzyme activity assay. In kind it is biochemical. Conditions: in vitro. In short, it runs like this: (§2)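 LDH isoform activity measured in vitro with test metabolites (adenosine nucleotides, CoA and acyl-CoAs) over a concentration range. IC50 is derived from the inhibition curves. Mode of inhibition is assessed against NAD and lactate.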

Assay [7] has as its target T3, LDHB. Nature of the assay: LDH enzyme activity assay. Format: biochemical. As to conditions: in vitro. In short, it runs like this: as §2
The next assay has as its target T5, fumarase (Homo sapiens, UniProt P07954).
T5 sequence (P07954 45-510): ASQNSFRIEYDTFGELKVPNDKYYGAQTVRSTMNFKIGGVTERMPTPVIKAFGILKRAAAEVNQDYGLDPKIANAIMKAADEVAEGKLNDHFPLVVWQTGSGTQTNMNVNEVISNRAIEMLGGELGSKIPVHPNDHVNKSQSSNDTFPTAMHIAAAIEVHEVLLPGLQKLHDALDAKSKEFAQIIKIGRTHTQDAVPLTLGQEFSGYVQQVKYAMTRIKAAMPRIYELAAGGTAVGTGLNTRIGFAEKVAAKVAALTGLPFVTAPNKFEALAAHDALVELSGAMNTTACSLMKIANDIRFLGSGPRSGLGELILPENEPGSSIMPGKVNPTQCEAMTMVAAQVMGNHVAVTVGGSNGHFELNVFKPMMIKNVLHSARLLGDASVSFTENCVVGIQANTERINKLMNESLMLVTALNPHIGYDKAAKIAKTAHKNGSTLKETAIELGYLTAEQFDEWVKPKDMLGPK
The assay is described as follows: Differential scanning fluorimetry. In kind it is binding. Conditions: read-out: apparent dissociation constant (Kd app); DSF, fumarase. (In general: DSF heats the sample and reads unfolding from a dye or from intrinsic fluorescence.)

A further assay concerns the target PGAM1 (Homo sapiens, UniProt P18669). Nature of the assay: MIDAS protein-metabolite interaction screen. Format: binding. As to conditions: significant PMI Q < 0.01. Put shortly: as §1
The next assay has as its target T6, PGAM2 (Homo sapiens, UniProt P15259).
T6 sequence (P15259 1-253): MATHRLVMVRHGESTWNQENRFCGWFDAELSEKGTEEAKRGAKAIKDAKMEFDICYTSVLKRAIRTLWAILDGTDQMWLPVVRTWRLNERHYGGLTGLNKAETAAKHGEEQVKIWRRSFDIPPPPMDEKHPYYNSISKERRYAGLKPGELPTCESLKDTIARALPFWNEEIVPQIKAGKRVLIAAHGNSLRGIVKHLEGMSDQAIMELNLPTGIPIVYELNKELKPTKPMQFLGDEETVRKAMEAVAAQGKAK
The assay is described as follows: MIDAS protein-metabolite interaction screen. Format: binding. As to conditions: significant PMI Q < 0.01. Put shortly: as §1

Where [8] appears, read: dimethylated fatty acid analogs.

Chain of PKM2 (P14618 whole entry): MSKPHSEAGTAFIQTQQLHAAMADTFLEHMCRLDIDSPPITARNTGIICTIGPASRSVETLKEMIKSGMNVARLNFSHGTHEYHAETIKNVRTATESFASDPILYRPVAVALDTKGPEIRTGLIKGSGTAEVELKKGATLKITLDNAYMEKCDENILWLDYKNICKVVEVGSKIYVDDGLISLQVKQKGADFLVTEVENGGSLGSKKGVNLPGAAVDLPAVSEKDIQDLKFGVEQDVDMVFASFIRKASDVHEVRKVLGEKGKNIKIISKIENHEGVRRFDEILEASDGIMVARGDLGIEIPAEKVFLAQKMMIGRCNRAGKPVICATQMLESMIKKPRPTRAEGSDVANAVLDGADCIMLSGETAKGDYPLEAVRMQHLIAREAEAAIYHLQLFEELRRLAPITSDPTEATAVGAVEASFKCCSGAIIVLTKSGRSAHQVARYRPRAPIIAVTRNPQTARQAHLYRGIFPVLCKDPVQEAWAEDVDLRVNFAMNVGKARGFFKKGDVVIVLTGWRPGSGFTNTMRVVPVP
Chain of PGAM1 (P18669 whole entry): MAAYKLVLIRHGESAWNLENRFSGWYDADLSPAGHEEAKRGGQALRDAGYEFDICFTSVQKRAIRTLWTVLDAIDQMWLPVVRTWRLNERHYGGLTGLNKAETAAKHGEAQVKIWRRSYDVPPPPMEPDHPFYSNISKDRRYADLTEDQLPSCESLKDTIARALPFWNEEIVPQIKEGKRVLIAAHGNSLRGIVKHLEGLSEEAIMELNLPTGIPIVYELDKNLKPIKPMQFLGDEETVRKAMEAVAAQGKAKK

In the case of `NCCCN` [1,3-diaminopropane], the MIDAS protein-metabolite interaction result at Sestrin2 and on CASTOR1 was “bind” in each case. As for `NC(=O)c1ccc[n+]([C@@H]2O[C@H](COP(=O)([O-])OP(=O)(O)OC[C@H]3O[C@@H](n4cnc5c(N)ncnc54)[C@H](O)[C@@H]3O)[C@@H](O)[C@H]2O)c1` [NAD, nicotinamide adenine dinucleotide], the MIDAS protein-metabolite interaction entry at GAPDH is “interacted”; on LDHB [1], “interactions”; at LDHA [2] it was “interactions”.

Turning to `NC(=O)C1=CN([C@@H]2O[C@H](COP(=O)(O)OP(=O)(O)OC[C@H]3O[C@@H](n4cnc5c(N)ncnc54)[C@H](O)[C@@H]3O)[C@@H](O)[C@H]2O)C=CC1` [NADH], the MIDAS protein-metabolite interaction result on LDHB [1] and at LDHA [2] was “interactions” each time. On to `NC(=O)c1ccc[n+]([C@@H]2O[C@H](COP(=O)([O-])O)[C@@H](O)[C@H]2O)c1` [nicotinamide mononucleotide], for which the MIDAS protein-metabolite interaction result at LDHB [1] and on LDHA [2] was “interactions” throughout.

On to `O=C(CO)[C@@H](O)[C@H](O)[C@H](O)COP(=O)(O)O` [fructose-6-phosphate], for which the MIDAS protein-metabolite interaction result in [3] is recorded as “interacted”. For the compound `CN1c2c(nc(N)[nH]c2=O)NCC1CNc1ccc(C(=O)N[C@@H](CCC(=O)O)C(=O)O)cc1` (some centres unmarked) [5-MTHF, 5-methyltetrahydrofolate], the MIDAS protein-metabolite interaction entry on PKM2 is reported as “interacted”. With `NCCCCCN` [cadaverine], the MIDAS protein-metabolite interaction result at Sestrin2 and at CASTOR1 was “bind” in each case. Turning to `CCCCCCCCCCCCCCCC(=O)O` [Palmitate, palmitate], the “labeling of lactate from 13C-glucose” value with H9c2 rat cardiomyoblasts [4] (Ldhb−/− H9c2 cells) and with H9c2 rat cardiomyoblasts [4] (WT H9c2 cells) was “decreased” in each case. Besides, the “pyruvate labeling from 13C-lactate” value in the assay on H9c2 rat cardiomyoblasts [5] (Ldha−/− H9c2 cells) and in the assay with H9c2 rat cardiomyoblasts [5] (Ldha−/−Ldhb−/− H9c2 cells) was “unaffected” in each case. For the same compound, the “generation of m+3 pyruvate from 13C-lactate” value in the assay on H9c2 rat cardiomyoblasts [5] (Ldhb−/− H9c2 cells) and in the assay with H9c2 rat cardiomyoblasts [5] (WT H9c2 cells) was “blunted” in each case. For the compound `Nc1ncnc2c1ncn2[C@@H]1O[C@H](COP(=O)(O)OP(=O)(O)O)[C@@H](O)[C@H]1O` [ADP, adenosine diphosphate], at LDHA [6], the “inhibition of LDHA enzyme activity” value is on record as “only at supraphysiological concentrations”. In addition, on LDHB [7], the “inhibition of LDHB enzyme activity” value was “only at supraphysiological concentrations”. `O=C(O)/C=C/C(=O)O` [fumarate]: the pKd on fumarase is 2.41.

As to `CCC/C=C/C/C=C/C=C/C=N/NN=O` [triacsin C, reference compound], the “effect on palmitate-mediated inhibition of lactate labeling” value with H9c2 rat cardiomyoblasts [4] (13C-glucose tracing in presence of palmitate) is recorded as “prevented”. For the same compound, in the assay on H9c2 rat cardiomyoblasts [5] (13C-lactate tracing in presence of palmitate), the “effect on palmitate-mediated inhibition of pyruvate labeling” value is listed as “prevented”. Consider `NCCCCN=C(N)N` [agmatine], for which the MIDAS protein-metabolite interaction result on Sestrin2 and at CASTOR1 was “bind” in each case. With `CCCCCCCCCCCCCCCCC(C)(C)C(=O)O` [DiMeSte, 2,2-dimethyl-stearate, reference compound], in the assay on H9c2 rat cardiomyoblasts [4] (setting [8]), the 13C-glucose tracing result was “inhibited”. Besides, in the assay with H9c2 rat cardiomyoblasts [5] (setting [8]), the 13C-lactate tracing result is recorded as “inhibited”. Consider `N=C(N)NCCC[C@H](N)C(=O)O` [arginine], for which, on CASTOR1, the MIDAS protein-metabolite interaction result is recorded as “most enriched interactors”. `N[C@@H](Cc1cc(I)c(O)c(I)c1)C(=O)O` [3,5-diiodo-L-tyrosine]: on PKM2, the MIDAS protein-metabolite interaction result is “interacted”. For `O=C[C@H](O)[C@@H](O)[C@H](O)[C@H](O)COP(=O)(O)O` [glucose-6-phosphate], in assay [3], the MIDAS protein-metabolite interaction entry is recorded as “interacted”. Turning to `O=C(O)[C@H](O)COP(=O)(O)O` [3PG, 3-phosphoglycerate], the MIDAS protein-metabolite interaction result on PGAM1 and at PGAM2 was “interacted” in each case.

Consider `Nc1nc2c(ncn2[C@@H]2O[C@H](COP(=O)(O)OP(=O)(O)O)[C@@H](O)[C@H]2O)c(=O)[nH]1` [GDP, guanosine diphosphate], for which, at PKM2, the MIDAS protein-metabolite interaction result was “interacted”. As for `O=C(O)CC(=O)C(=O)O` [oxaloacetate], the MIDAS protein-metabolite interaction result at LDHB [1] and on LDHA [2] was “interactions” throughout. In the case of `Cc1cc2nc3c(=O)[nH]c(=O)nc-3n(C[C@H](O)[C@H](O)[C@H](O)COP(=O)(O)OP(=O)(O)OC[C@H]3O[C@@H](n4cnc5c(N)ncnc54)[C@H](O)[C@@H]3O)c2cc1C` [flavin adenine dinucleotide], the MIDAS protein-metabolite interaction entry on LDHB [1] and at LDHA [2] was “interactions” each time. With `Nc1ncnc2c1ncn2[C@@H]1O[C@H](COP(=O)(O)O)[C@@H](O)[C@H]1O` [AMP, adenosine monophosphate], the “inhibition of LDHA enzyme activity” value on LDHA [6] is “only at supraphysiological concentrations”. Moreover, the “inhibition of LDHB enzyme activity” value at LDHB [7] is given as “only at supraphysiological concentrations”. Turning to `O=P(O)(O)O[C@@H]1[C@H](O)[C@H](O)[C@@H](OP(=O)(O)O)[C@H](OP(=O)(O)O)[C@H]1O` [inositol-1,4,5-trisphosphate], the MIDAS protein-metabolite interaction result at GAPDH and on PGAM1 was “interacted” throughout. As for `O=C(O)C(COP(=O)(O)O)OP(=O)(O)O` (centres unmarked) [2,3-BPG, 2,3-bisphosphoglycerate], the MIDAS protein-metabolite interaction result on GAPDH, at PGAM1 and on PGAM2 was “interacted” in each case. Consider `C=C(OP(=O)(O)O)C(=O)O` [PEP, phosphoenolpyruvate], for which the MIDAS protein-metabolite interaction result on PGAM1 and at PGAM2 was “interacted” throughout.

One may read the pKd as the Kd on a negative log10 scale, so that one unit is a factor of ten.
